Among the data in ChEMBL document CHEMBL1125056, “Heterosubstituted anthracene-9,10-dione analogues. The synthesis and antitumor evaluation of 5,8-bis[(aminoalkyl)amino]naphtho[2,3-b] thiophene-4,9-diones” (1990) are IC50 and T/C values, retold here.

Test [1] concerns L1210. Briefly: Compound was tested for the concentration required to inhibit L1210 murine leukemia cell growth by 50% of control. It is filed as functional. The conditions noted are these: Mus musculus, read-out: ID50 (the source's name). The method, boiled down:
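L1210 cells grown in suspension in McCoy's 5A with 10% horse serum, glutamine, penicillin and streptomycin at 37 °C in 10% CO2. Drug was added from DMSO to 5 × 10^4 cells/mL at final 0.01, 0.1 and 10 μg/mL. After 72 h continuous exposure, cells were counted on a Coulter counter.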

The test system of test [2] is L1210. The test can be described thus: T/C in % was determined against L1210 murine leukemia cells at a dose of 12.5x2 mg/kg; 60 - day survivors =0/6. The format is functional, Mus musculus.
Test [3] concerns P388 leukemia (mouse). The test can be described thus: T/C in % was determined against P388 murine leukemia cells at a dose of 50 x2 mg/kg; 60 - day survivors =0/6.
For test [4], the system named is P388 leukemia (mouse). The test can be described thus: T/C in % was determined against P388 murine leukemia cells at a dose of 25 x2 mg/kg; 60 - day survivors =0/6.
The subject of test [5] is L1210. The test can be described thus: T/C in % was determined against L1210 murine leukemia cells at a dose of 6.25 x3 mg/kg; 60 - day survivors =1/6. It is filed as functional, Mus musculus.
Test [6] has as its system L1210. Briefly: T/C in % was determined against L1210 murine leukemia cells at a dose of 25x3 mg/kg; 60 - day survivors =3/6. The format is functional, Mus musculus.
In test [7] the test system is L1210. The test can be described thus: T/C in % was determined against L1210 murine leukemia cells at a dose of 50 x3 mg/kg; 60 - day survivors =0/6. It is filed as functional, Mus musculus.
In test [8] the test system is L1210. The test can be described thus: T/C in % was determined against L1210 murine leukemia cells at a dose of 25 x3 mg/kg; 60 - day survivors =0/6. The format is functional, Mus musculus.
Test [9] relates to P388 leukemia (mouse). The test can be described thus: T/C in % was determined against P388 murine leukemia cells at a dose of 100 x1 mg/kg; Toxic.
Test [10] deals with L1210. Briefly: T/C in % was determined against L1210 murine leukemia cells at a dose of 25 x3 mg/kg; 60 - day survivors =1/6. It is filed as functional, Mus musculus.
The test system of test [11] is L1210. Briefly: T/C in % was determined against L1210 murine leukemia cells at a dose of 12.5 x3 mg/kg. It is filed as functional, Mus musculus.
Test [12] deals with L1210. Briefly: T/C in % was determined against L1210 murine leukemia cells at a dose of 50 x3 mg/kg.
The subject of test [13] is L1210. The test can be described thus: T/C in % was determined against L1210 murine leukemia cells at a dose of 4 x3 mg/kg 60 - day survivors =3/6. The format is functional, Mus musculus.
Test [14] relates to L1210. The test can be described thus: T/C in % was determined against L1210 murine leukemia cells at a dose of 8 x3 mg/kg; 60 - day survivors =1/6. The format is functional, Mus musculus.
In test [15] the test system is L1210. Briefly: T/C in % was determined against L1210 murine leukemia cells at a dose of 12.5 x2 mg/kg; 60 - day survivors =1/6. It is filed as functional, Mus musculus.

In brackets after ≈: the same amount, converted by molar mass.

As a reminder, the T/C is the ratio of treated to control. For `O=C1c2ccsc2C(=O)c2c(NCCN3CC3)ccc(NCCN3CC3)c21`, in the test on L1210 [1], the IC50 turned out to be 0.0035 µg/mL (≈ 0.00915 µM). Further, the T/C in the test on L1210 [2] turned out to be 104%; with P388 leukemia (mouse) [3], 114%; in the test with P388 leukemia (mouse) [4] it was 112%.

As to `O=C1c2ccsc2C(=O)c2c(NCCNCCO)ccc(NCCNCCO)c21`, the IC50 with L1210 [1] was found to be 0.064 µg/mL (≈ 0.153 µM). Also, the results for the T/C in the test with L1210 [5] and in the test with L1210 [6] were 403% and 333%, respectively.

For the compound `O=C1c2ccsc2C(=O)c2c(NCCO)ccc(NCCO)c21`, in the test on L1210 [1], the IC50 is greater than 10 µg/mL.

On to `O=C1c2ccsc2C(=O)c2c(NCCBr)ccc(NCCBr)c21`, for which the IC50 with L1210 [1] is 5.2 µg/mL (≈ 11.3 µM).

For `CN(C)CCNc1ccc(NCCN(C)C)c2c1C(=O)c1ccsc1C2=O`, the IC50 in the test on L1210 [1] worked out at 0.038 µg/mL (≈ 0.0983 µM). The T/C in the test on L1210 [7] was 109%; with L1210 [8] it was 107%; with P388 leukemia (mouse) [9] it was “Toxic”; in the test on P388 leukemia (mouse) [3] it was 128%; in the test with P388 leukemia (mouse) [4], 108%.

Regarding `O=C1c2ccccc2C(=O)c2c(NCCNCCO)ccc(NCCNCCO)c21` [AMETANTRONE], the T/C was 203% in the test on L1210 [10], 177% in the test on L1210 [11] and 146% in the test on L1210 [12].

For the compound `NCCNc1ccc(NCCN)c2c1C(=O)c1ccsc1C2=O`, the IC50 in the test with L1210 [1] was 0.026 µg/mL (≈ 0.0787 µM). Besides, the T/C with L1210 [13] is 325%; with L1210 [14], 400%; with L1210 [15], 386%.
